Assay results reported in ChEMBL document CHEMBL4033714, “Discovery of BI 135585, an in vivo efficacious oxazinanone-based 11β hydroxysteroid dehydrogenase type 1 inhibitor” (Bioorg Med Chem, 2017).
In brackets after ≈: the same amount, converted by molar mass.

Columns and labels:
Cytochrome P450 2D6 = Cytochrome P450 2D6 (Homo sapiens, UniProt P10635); assay: Inhibition of CYP2D6 (unknown origin); type: ADME
Cynomolgus monkey [1] = assay: Dose normalized AUC in iv dosed cynomolgus monkey; type: ADME, organism-based, Macaca fascicularis; conditions: in vivo
[2] = Half life in rat liver microsomes; type: ADME, microsome
CYP3A4 = CYP3A4 (Homo sapiens, UniProt P08684); assay: Inhibition of recombinant CYP3A4 (unknown origin); type: ADME; conditions: recombinant CYP3A4
Sequence of CYP3A4 (P08684 whole entry): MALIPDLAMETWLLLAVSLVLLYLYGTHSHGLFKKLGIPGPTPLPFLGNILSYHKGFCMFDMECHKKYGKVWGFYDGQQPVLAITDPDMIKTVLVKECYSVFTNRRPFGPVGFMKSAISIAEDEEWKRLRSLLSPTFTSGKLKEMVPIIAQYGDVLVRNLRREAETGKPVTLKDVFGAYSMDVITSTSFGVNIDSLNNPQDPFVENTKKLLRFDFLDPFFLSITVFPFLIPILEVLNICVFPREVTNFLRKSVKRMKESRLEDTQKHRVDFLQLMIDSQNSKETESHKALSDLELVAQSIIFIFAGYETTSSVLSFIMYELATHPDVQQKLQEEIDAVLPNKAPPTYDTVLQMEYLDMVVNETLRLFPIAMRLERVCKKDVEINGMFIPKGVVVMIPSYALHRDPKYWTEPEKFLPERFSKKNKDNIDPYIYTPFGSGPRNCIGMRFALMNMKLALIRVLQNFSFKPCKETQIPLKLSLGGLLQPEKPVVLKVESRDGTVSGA

[3] = Aqueous solubility of the compound; type: physicochemical; conditions: aqueous medium; read-out: solubility
Procedure, shortened: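 Solubility measured in water, with each compound tested as amorphous material.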

[4] = Half life in human liver microsomes; type: ADME, microsome
[5] = biological target: Voltage-gated inwardly rectifying potassium channel KCNH2 (Homo sapiens, UniProt Q12809); assay: Inhibition of human ERG
Sequence of Voltage-gated inwardly rectifying potassium channel KCNH2 (Q12809 whole entry): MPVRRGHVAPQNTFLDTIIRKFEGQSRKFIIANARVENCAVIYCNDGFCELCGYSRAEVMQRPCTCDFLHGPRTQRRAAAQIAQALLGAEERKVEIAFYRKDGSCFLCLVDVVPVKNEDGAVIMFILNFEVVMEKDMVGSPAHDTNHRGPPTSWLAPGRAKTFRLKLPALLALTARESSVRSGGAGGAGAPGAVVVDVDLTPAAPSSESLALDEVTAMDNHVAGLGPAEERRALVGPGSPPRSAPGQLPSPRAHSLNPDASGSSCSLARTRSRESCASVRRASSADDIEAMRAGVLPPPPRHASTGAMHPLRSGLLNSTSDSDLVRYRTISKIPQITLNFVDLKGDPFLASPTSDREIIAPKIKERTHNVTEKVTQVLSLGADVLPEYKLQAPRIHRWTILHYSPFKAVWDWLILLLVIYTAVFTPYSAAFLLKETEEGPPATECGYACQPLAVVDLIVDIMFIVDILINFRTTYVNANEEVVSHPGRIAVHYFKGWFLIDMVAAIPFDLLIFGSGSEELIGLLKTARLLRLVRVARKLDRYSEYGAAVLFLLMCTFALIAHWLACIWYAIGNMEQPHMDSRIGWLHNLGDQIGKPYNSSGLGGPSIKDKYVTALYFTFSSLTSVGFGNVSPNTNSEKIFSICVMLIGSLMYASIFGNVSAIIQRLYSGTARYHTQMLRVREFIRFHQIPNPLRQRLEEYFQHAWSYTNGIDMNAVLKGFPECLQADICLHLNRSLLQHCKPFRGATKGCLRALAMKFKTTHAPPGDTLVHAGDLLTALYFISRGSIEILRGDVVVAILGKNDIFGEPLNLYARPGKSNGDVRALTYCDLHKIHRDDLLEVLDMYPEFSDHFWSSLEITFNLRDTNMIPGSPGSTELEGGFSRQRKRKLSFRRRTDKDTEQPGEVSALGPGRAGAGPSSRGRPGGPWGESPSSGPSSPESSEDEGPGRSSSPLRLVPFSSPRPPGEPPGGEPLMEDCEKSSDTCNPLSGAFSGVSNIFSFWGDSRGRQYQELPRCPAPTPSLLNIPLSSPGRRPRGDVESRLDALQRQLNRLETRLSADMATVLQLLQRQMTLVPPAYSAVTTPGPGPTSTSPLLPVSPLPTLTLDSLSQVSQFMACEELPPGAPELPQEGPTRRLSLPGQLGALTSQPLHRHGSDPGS

CYP2C9 = CYP2C9 (Homo sapiens, UniProt P11712); assay: Inhibition of CYP2C9 (unknown origin); type: ADME
Sequence of CYP2C9 (P11712 whole entry): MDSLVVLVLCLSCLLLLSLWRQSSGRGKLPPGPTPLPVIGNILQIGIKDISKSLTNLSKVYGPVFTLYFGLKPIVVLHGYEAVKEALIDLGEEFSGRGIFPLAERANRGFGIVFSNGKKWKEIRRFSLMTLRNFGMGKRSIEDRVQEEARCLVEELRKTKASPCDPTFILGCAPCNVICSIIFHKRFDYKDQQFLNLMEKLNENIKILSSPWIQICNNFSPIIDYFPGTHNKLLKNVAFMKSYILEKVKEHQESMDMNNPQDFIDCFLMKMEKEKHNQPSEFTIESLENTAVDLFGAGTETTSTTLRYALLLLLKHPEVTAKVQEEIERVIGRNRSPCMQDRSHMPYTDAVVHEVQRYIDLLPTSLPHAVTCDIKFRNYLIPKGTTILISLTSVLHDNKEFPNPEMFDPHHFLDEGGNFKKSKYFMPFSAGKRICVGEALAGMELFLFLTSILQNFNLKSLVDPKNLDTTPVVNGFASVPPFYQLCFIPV

[6] = Half life in cynomolgus monkey liver microsomes; type: ADME, Macaca fascicularis, microsome
hERG = hERG (Homo sapiens, UniProt Q12809); assay: Inhibition of human ERG at 10 uM by patch clamp assay relative to control
Sequence of hERG (Q12809 whole entry): as the sequence (Q12809 whole entry) above

[7] = Mean residence time in iv dosed cynomolgus monkey; type: ADME, organism-based, Macaca fascicularis; conditions: in vivo
[8] = Clearance in iv dosed cynomolgus monkey; type: ADME, organism-based, Macaca fascicularis; conditions: in vivo
[9] = Volume of distribution at steady state in iv dosed cynomolgus monkey; type: ADME, organism-based, Macaca fascicularis; conditions: in vivo, read-out: Vdss
[10] = Mean residence time in po dosed cynomolgus monkey; type: ADME, organism-based, Macaca fascicularis; conditions: in vivo
[11] = Oral bioavailability in cynomolgus monkey; type: ADME, organism-based, Macaca fascicularis; conditions: in vivo
[12] = biological target: T1, 11-beta-hydroxysteroid dehydrogenase type 2 (Homo sapiens, UniProt P80365); assay: Inhibition of 11beta-HSD2 (unknown origin)
T1 sequence (P80365 whole entry): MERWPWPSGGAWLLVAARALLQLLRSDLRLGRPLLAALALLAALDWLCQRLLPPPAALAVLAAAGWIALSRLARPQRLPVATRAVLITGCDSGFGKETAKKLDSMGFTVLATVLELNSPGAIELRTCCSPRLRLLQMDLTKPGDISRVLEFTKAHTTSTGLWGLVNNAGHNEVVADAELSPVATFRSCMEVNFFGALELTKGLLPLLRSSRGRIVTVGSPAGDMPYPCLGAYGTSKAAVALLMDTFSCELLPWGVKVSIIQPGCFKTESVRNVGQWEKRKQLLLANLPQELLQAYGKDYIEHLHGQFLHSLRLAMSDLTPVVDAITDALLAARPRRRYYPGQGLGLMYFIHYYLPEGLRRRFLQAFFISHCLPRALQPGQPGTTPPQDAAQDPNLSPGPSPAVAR

[13] = biological target: T2, 3 beta-hydroxysteroid dehydrogenase/Delta 5-->4-isomerase type 2 (Homo sapiens, UniProt P26439); assay: Inhibition of 3beta-HSD2 (unknown origin)
T2 sequence (P26439 whole entry): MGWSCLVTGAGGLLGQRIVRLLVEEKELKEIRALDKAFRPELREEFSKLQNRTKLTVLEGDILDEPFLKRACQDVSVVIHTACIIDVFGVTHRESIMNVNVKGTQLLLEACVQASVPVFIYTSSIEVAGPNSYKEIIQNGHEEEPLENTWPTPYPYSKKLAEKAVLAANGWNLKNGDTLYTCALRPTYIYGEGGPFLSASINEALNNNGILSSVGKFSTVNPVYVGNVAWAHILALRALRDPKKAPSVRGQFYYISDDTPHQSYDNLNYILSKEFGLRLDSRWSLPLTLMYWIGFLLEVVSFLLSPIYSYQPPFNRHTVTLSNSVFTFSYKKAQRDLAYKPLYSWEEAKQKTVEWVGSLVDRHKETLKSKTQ

[14] = biological target: T3, 17-beta-hydroxysteroid dehydrogenase type 1 (Homo sapiens, UniProt P14061); assay: Inhibition of 17beta-HSD1 (unknown origin)
T3 sequence (P14061 whole entry): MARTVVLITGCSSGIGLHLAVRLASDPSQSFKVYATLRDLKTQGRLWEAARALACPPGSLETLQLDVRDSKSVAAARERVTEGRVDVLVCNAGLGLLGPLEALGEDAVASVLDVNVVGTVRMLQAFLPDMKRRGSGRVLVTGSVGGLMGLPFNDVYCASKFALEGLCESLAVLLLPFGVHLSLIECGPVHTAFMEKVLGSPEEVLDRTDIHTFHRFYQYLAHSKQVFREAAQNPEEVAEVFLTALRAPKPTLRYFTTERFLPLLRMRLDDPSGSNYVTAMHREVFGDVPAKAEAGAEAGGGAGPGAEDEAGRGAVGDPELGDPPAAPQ

[15] = biological target: T4, Nuclear receptor subfamily 1 group I member 2 (Homo sapiens, UniProt O75469); assay: Inhibition of PXR (unknown origin); type: ADME
T4 sequence (O75469 whole entry): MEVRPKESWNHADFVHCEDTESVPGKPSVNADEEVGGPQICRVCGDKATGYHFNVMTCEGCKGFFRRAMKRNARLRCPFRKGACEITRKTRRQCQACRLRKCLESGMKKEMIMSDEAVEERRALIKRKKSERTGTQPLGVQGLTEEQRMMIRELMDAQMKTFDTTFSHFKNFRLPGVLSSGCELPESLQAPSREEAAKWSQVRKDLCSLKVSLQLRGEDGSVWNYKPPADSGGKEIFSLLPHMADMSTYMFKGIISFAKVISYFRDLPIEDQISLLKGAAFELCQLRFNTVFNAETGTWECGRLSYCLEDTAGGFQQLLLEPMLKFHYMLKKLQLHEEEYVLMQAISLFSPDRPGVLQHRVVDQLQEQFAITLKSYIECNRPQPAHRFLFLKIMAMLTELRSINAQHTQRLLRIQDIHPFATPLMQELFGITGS

[16] = Partition coefficient, log P of the compound; type: physicochemical; conditions: octanol/water
[17] = Protein binding in human plasma; type: ADME, cell-free; conditions: read-out: PPB (converted)
Cynomolgus monkey [18] = assay: In-vivo inhibition of 11beta-HSD1 in cynomolgus monkey perirenal adipose tissue assessed as reduction in cortisol level at 1 mg/kg, po using [2H]-cortisone as substrate after 22 hrs by HPLC analysis relative to control; type: functional; conditions: Macaca fascicularis
Procedure, shortened: (§1)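 Cynomolgus monkeys were dosed orally. Perirenal and abdominal subcutaneous adipose tissue was then taken, and cortisone-to-cortisol conversion was measured ex vivo. Reduction in cortisol is expressed relative to vehicle-treated animals.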

Cynomolgus monkey [19] = assay: In-vivo inhibition of 11beta-HSD1 in cynomolgus monkey perirenal adipose tissue assessed as reduction in cortisol level at 3 mg/kg, po using [2H]-cortisone as substrate after 22 hrs by HPLC analysis relative to control; type: functional; conditions: Macaca fascicularis; procedure, shortened: as §1
Cynomolgus monkey [20] = assay: In-vivo inhibition of 11beta-HSD1 in cynomolgus monkey abdominal subcutaneous adipose tissue assessed as reduction in cortisol level at 1 mg/kg, po using [2H]-cortisone as substrate after 22 hrs by HPLC analysis relative to control; type: functional; conditions: Macaca fascicularis; procedure, shortened: as §1
Cynomolgus monkey [21] = assay: In-vivo inhibition of 11beta-HSD1 in cynomolgus monkey abdominal subcutaneous adipose tissue assessed as reduction in cortisol level at 3 mg/kg, po using [2H]-cortisone as substrate after 22 hrs by HPLC analysis relative to control; type: functional; conditions: Macaca fascicularis; procedure, shortened: as §1

Sequence of Cytochrome P450 2D6 (P10635 whole entry): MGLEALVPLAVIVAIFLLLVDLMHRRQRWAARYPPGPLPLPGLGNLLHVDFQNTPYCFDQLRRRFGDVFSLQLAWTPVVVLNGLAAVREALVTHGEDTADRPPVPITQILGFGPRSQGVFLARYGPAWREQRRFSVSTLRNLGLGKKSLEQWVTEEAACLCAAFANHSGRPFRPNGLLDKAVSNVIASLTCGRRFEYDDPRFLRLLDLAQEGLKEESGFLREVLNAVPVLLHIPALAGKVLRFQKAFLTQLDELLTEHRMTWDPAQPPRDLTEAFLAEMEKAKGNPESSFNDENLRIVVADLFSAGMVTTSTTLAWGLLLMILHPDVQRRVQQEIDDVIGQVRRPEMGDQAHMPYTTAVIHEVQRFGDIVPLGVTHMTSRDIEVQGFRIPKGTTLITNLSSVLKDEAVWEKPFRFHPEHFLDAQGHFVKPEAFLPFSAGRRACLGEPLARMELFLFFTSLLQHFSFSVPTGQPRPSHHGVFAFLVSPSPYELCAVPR

For `C[C@@H](c1ccc(-c2ccn(C)c(=O)c2)cc1)N1CC[C@](CC(C)(C)O)(c2ccccc2)OC1=O`, the IC50 (Cytochrome P450 2D6) was > 50 µM, the AUC/dose (Cynomolgus monkey [1]) was 2500 nM·h and the half-life [2] was > 1.5 h. The IC50 (CYP3A4) was > 50 µM, the solubility [3] was 220 µg/mL (≈ 478 µM) and the half-life [4] was > 1.5 h. The IC50 [5] was > 100 µM, the IC50 (CYP2C9) was > 50 µM and the half-life [6] was > 1.5 h. For the same molecule, the inhibition at 10 µM (hERG) was < 10%, the MRT [7] was 5.5 h and the clearance [8] was 7.5 mL/min/kg. It also gave a Vd [9] of 2.5 L/kg, an MRT [10] of 8.7 h and a bioavailability [11] of 54%. For the same molecule, the IC50 [12] was > 10 µM, the IC50 [13] was > 10 µM and the IC50 [14] was > 10 µM. The EC50 [15] was > 10 µM, the logP [16] was 2.6 and the fraction unbound [17] was 0.084. The inhibition in vivo at 1 mg/kg (Cynomolgus monkey [18]) was 67%, the inhibition in vivo at 3 mg/kg (Cynomolgus monkey [19]) was 90% and the inhibition in vivo at 1 mg/kg (Cynomolgus monkey [20]) was 67%. The inhibition in vivo at 3 mg/kg (Cynomolgus monkey [21]) was 95%.
